Most compounds without a hit are left out; they make up all but 2.4% or so of the library.
UBC13 inh – inhibitors of human UBC13 polyubiquitin chain formation; TR-FRET; inhibition, % at 20 µM; P61088; 0.47% of 330,000 active; in the data active = inhibition above about 45%, passing the limit was not always enough
Target sequence (P61088 whole entry, looked up): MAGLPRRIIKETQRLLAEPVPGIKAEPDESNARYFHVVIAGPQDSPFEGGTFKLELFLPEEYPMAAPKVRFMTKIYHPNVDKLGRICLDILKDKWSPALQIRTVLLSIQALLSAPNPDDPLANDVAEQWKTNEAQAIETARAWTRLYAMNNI
ANO1 block – inhibitors of mouse TMEM16A calcium-activated chloride channel | Q8BHY3 | HEK293 TMEM16A/YFP iodide influx fluorescence, ionomycin | normalized B-score (activity score, 25-100; higher = stronger inhibition) at 10 µM | 1.2% of 310,000 active | AID 588511;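 active = ratio plate-corrected score three or more library SD toward inhibition, starting fluorescence score within five deviations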;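 note: score derived from kinetic fluorescence span divided by baseline fluorescence per well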
ANO1 activ – mouse TMEM16A channel activation, primary screen | B-score at 10 µM | HEK293 TMEM16A/YFP-H148Q/I152L, iodide quench fluorescence; active compounds read low | 0.3% of 340,000 active;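 active = fluorescence-ratio B-score plate-corrected deviation score at least 3 library SD below zero, with starting fluorescence score within 5 deviations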;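 note: channel opened by trigger with iodide after compound preincubation; score built on the fluorescence ratio of max minus min over baseline; more negative score means more quench and so TMEM16A activation or potentiation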
Apaf-1 inh – blocks human Apaf-1 apoptosome activity | O14727 | reconstituted apoptosome caspase-3 activity, DEVD-Rh110 fluorescence | inhibition, % at 20 µM | 0.71% of 330,000 active; active = inhibition of at least 40% at 20 µM;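 note: plate controls were DMSO wells for no effect and DEVD-CHO caspase inhibitor wells for full effect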
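Medium: Hepes buffer, pH 7.5 / System: biochemical Apaf-1 apoptosome reconstitution / Measured by: Rh110 fluorescence, excitation 480 nm, emission 540 nm / Times: compound with Apaf-1, dATP, procaspase-3 30 min, then 50 min reaction, room temperature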
DNA FID counter – fluorescent intercalator displacement, NS3 helicase counter-screen; DNA fluorescent intercalator displacement, fluorescence; inhibition, % at 7.9 µM; 0.17% of 290,000 active; AID 1845; in the data active = inhibition above about 37%;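 note: 0% = vehicle and 100% = reference compound; higher means more ethidium bromide displaced from hairpin DNA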
Casp3 counter – caspase-3 inhibition (UBC13 counter-screen); shares compounds with UBC13 inh; Recombinant caspase-3, Caspase-Glo 3/7 luminescence, 60 min; inhibition, % at 20 µM; 4% of 1,400 active; AID 488856;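 active = mean inhibition across replicates above about 26%, limit read from the data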;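 note: plate controls were DMSO with caspase-3 for no effect and DMSO wells lacking enzyme for full effect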
Target sequence (P42574 whole entry, looked up): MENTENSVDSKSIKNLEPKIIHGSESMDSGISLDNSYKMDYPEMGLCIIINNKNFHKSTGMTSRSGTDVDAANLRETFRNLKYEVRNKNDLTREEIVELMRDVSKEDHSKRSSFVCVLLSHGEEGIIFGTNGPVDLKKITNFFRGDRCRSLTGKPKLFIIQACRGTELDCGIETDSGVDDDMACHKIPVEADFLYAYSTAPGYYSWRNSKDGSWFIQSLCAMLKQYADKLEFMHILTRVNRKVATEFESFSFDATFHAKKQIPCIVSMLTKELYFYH
UBC13 conf – confirmation of human UBC13 polyubiquitin inhibitors. shares compounds with UBC13 inh. UBC13 polyubiquitination, TR-FRET, biochemical. inhibition, % at 10 µM. 68% of 1,400 active; in the data active = inhibition above about 45%
Apaf-1 inh conf – confirmation of Apaf-1 inhibitors. shares compounds with Apaf-1 inh. reconstituted apoptosome, caspase-3 DEVD-Rh110 fluorescence. inhibition, % at 20 µM. 25% of 1,800 active. AID 504614;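 active = mean inhibition of at least 40% at 20 µM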;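 note: plate controls were DMSO wells for no effect and DEVD-CHO caspase inhibitor control wells for full effect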
Rh110 quench – counter-screen for Apaf-1 inhibitors: fluorescence interference | Rh110 fluorescence interference, quenched caspase reaction | 1,800 tested, under 10 active | activation (fluorescence interference), % at 20 µM | shares compounds with Apaf-1 inh | AID 504615;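 active = signal rise of 40% or more at 20 µM, treated as a fluorescence artifact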
Apaf1 inh interf – shows fluorescence interference in the Apaf-1 inhibitor assay format | AID 588538 | IC50, µM | 460 tested, under 10 active | shares compounds with Apaf-1 inh | fluorescence interference counterscreen, Apaf-1 assay format; call rule not given here
Starred values were filed as active, the others as inactive; i = inactive; . = not tested or not shown; ! = not confirmed by another sample.

SMILES	UBC13 inh	ANO1 block	ANO1 activ	Apaf-1 inh	DNA FID counter	Casp3 counter	UBC13 conf	Apaf-1 inh conf	Rh110 quench	others
Clc1cccc(-c2nnc(SCc3nc4ccccc4[nH]3)n2Cc2ccco2)c1	5.8	i	i	15.9	-15.1	.	.	.	.
Cc1ccccc1NC(=O)c1ccccc1NC(=O)c1ccccc1F	.	i	i	.	-20.0	.	.	.	.
COc1ccc(CCNc2nc(-c3ccc(NC(C)=O)cc3)cs2)cc1OC	-8.3	i	i	4.2	-21.1	.	.	.	.
COc1ccc(NS(=O)(=O)c2ccc(C)c(NC(=O)CN3C(=O)NC4(CCCC4)C3=O)c2)cc1	106.3*	.	i	82.2*	.	-0.4	54.6*	58.1*	1.6	Apaf1 inh interf=>100
COc1ccc(NC(=O)c2ccc(-c3ccc(-c4noc(C)n4)cc3C)cc2)cc1N1CCN(C)CC1	77.8*	i	i	56.9*	.	-4.4	44.6	26.4	2.0
CCCCCCCCCCOC(=O)Cn1c(COc2ccccc2OC)[n+](C)c2ccccc21	63.9*	100*	-5.76*	71.2*	46.2*	0.8	68.0*	64.8*	33.9	Apaf1 inh interf=>100
CC(C)c1nc(SCC(=O)c2ccc(F)cc2)c2ccccc2n1	13.5	i	i	20.1	-10.8	.	.	.	.
Oc1ccc(C[C@@H]2CNCCN2CCC23CC4CC(CC(C4)C2)C3)cc1	58.1*	i	i	47.0*	.	-3.3	24.7	1.5	5.1
COc1cc(OC)c2c(-c3ccccc3)cc(=O)oc2c1C(CCN1CCCCC1)c1ccc(N(C)C)cc1 (stereo not drawn)	51.1*	i	i	54.4*	.	-0.7	18.5	25.2	0.4
CCCCCc1cc(=O)oc2c(C(CCN3CCCC(C)C3)c3cc(OC)c(OC)c(OC)c3)c(OC)cc(OC)c12 (stereo not drawn)	66.7*	i	i	60.4*	.	0.5	40.4	18.4	6.8
CCN(CC)CCNC(=O)c1ccc(NC(=O)c2cn(-c3ccc(F)cc3)nc2-c2cccc(OC)c2)cc1	92.0*	i	i	45.1*	33.0	-2.5	115.2*	22.2	7.3
CCC[C@@H](CN1CCC[C@H]1CN1C(N)=NC[C@H]1C(C)C)N1C[C@@H](Cc2ccccc2)N(CCCC2CCCC2)C1=N	64.7*	.	.	45.6*	.	-2.8	46.7*	13.0	-0.1
CN(C)C/C=C/C(=O)Nc1cccc(-c2c[nH]c3ncnc(Oc4ccc(NC(=O)CC(=O)Nc5ccc(F)cc5)cc4F)c23)c1	112.1*	.	i	63.0*	.	2.9	117.3*	21.6	0.8
O=C(COc1ccccc1)Nc1nc(-c2cccs2)cs1	8.2	i	i	7.7	-5.0	.	.	.	.
CCOC(=O)c1c(-c2ccc(-c3ccccc3)cc2)csc1NC(=O)CNCCN(C)C	78.6*	i	i	42.2*	19.4	-4.5	84.7*	47.4*	5.3	Apaf1 inh interf=>100
N=c1n(Cc2ccccc2)c2ccccc2n1CC(O)COc1ccc(Cl)cc1Cl (stereo not drawn)	65.3*	.	i	51.8*	28.7	-0.2	91.1*	37.6	-17.9
Cc1ccc2nc(N(CCCN(C)C)C(=O)c3ccc(S(=O)(=O)N4CCc5ccccc5C4)cc3)sc2c1	77.8*	i	-5.3*	53.0*	28.1	-6.0	110.1*	19.6	6.6
Cc1cc(N)c2cc(NC(=O)/C=C/c3ccccc3Cl)ccc2n1	117.1*	i	i	64.3*	31.0	-0.8	128.8*	77.4*	-3.4	Apaf1 inh interf=>100
COc1ccc(OC)c(N=c2oc3c(OC)cccc3cc2C(=O)NCc2ccco2)c1	-39.7	i	i	9.6	.	.	.	.	.
O=C(O)Cc1sc(Nc2cccc3ccccc23)nc1-c1ccc(Cl)cc1	-6.5	i	i	21.7	-15.3	.	.	.	.
COC(=O)C1=C(C)N(Cc2ccccc2)C(=NCc2cccc(C(F)(F)F)c2)N[C@H]1c1cccc(C(F)(F)F)c1	89.6*	.	i	74.5*	.	3.8	94.1*	33.5	12.3
CC(=O)Nc1ccc(Oc2cc(C#N)c(C#N)cc2N2CCOCC2)cc1	2.4	i	i	0.4	-8.1	.	.	.	.
c1ccc2c(C[C@@H]3CNCCN3CC3CCCCC3)cccc2c1	59.5*	i	i	43.7*	.	2.1	58.3*	7.5	9.4
O=C(c1nn2c(C(F)(F)F)cc(-c3ccccc3)nc2c1Cl)N1CCN2CCCC2C1 (stereo not drawn)	-3.7	.	i	13.6	2.4	.	.	.	.
O=C(O)CC(C(=O)O)N1C(=O)/C(=C/C=C/c2ccco2)SC1=S (stereo not drawn)	73.9*	i	i	85.4*	-0.2	2.2	47.7*	48.7*	1.2	Apaf1 inh interf=>100
SMILES	UBC13 inh	ANO1 block	ANO1 activ	Apaf-1 inh	DNA FID counter	Casp3 counter	UBC13 conf	Apaf-1 inh conf	Rh110 quench	others
CC(=O)Nc1ccc(S(=O)(=O)NC2=C(N3CCN(Cc4ccccc4)CC3)C(=O)c3ccccc3C2=O)cc1	.	i	i	.	4.6	.	.	.	.
Cc1cccc(-n2c(SCc3ccc([N+](=O)[O-])cc3)nnc2-c2c[nH]c3ccccc23)c1	2.1	i	i	2.1	2.8	.	.	.	.
COc1ccc(CCN(C)C2CCCN(S(=O)(=O)c3ccccc3)C2)cc1OC (stereo not drawn)	-0.8	i	i	8.5	9.8	.	.	.	.
COc1ccccc1-n1c(=O)c(C#N)c(-c2ccc([N+](=O)[O-])cc2)c2cc(C(=O)c3cc(F)ccc3O)cnc21	-8.8	i	i	11.0	5.0	.	.	.	.
OCCN1CCN(CCCN2c3ccccc3Sc3ccc(Cl)cc32)CC1	90.3*	i	i	45.7*	18.2	-3.7	98.9*	4.7	7.8
CCc1ccc(C2NC(=S)NC3=C2C(=O)CCC3)cc1 (stereo not drawn)	11.1	i	i	0.1	-3.0	.	.	.	.
Cc1ccc(Nc2nnc(SCC(=O)Nc3ccc(S(=O)(=O)N4CCOCC4)cc3)s2)cc1	-3.4	i	i	18.8	-6.6	.	.	.	.
COc1ccc(N(CC(=O)N2CCN(C)CC2)S(=O)(=O)c2cc(C)ccc2OC)cc1Cl	3.2	i	i	7.3	13.1	.	.	.	.
O=C(NCCO)C(=O)NCC1OCCCN1S(=O)(=O)c1cc(F)ccc1F (stereo not drawn)	8.7	i	i	-20.9	-7.0	.	.	.	.
Cc1csc(=O)n1CCC(=O)OCC(=O)c1c(N)n(CC(C)C)c(=O)n(C)c1=O	-1.0	i	i	-6.7	.	.	.	.	.
